Here are results for seven molecules from ChEMBL document CHEMBL4477168, “Hydrolyzable Tannins of Tamaricaceous Plants. 7.1 Structures and Cytotoxic Properties of Oligomeric Ellagitannins from Leaves of Tamarix nilotica and Cultured Tissues of Tamarix tetrandra” (J Nat Prod, 2016).

For data set [1], the system named is HSC-3. Briefly: Cytotoxic activity against human HSC3 cells assessed as reduction in cell viability incubated for 48 hrs by MTT assay. The format is functional. The conditions noted are these: HSC-3, 48 h. Put shortly: (§1)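 OSCC lines HSC-2, HSC-3, HSC-4 grown in DMEM + 10% heat-inactivated FBS, 37 °C, humidified 5% CO2. Seeded 5 × 10^3 cells/well; after 48 h medium swapped for compound-containing medium (20 mM DMSO stock; top 100 μM, 2-fold serial dilution, three replicate wells). Further 48 h, viable cells by MTT; CC50 read from dose−response curve; at least three independent experiments averaged.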
On the technique in general: Tetrazolium assays rely on reduction of a dye to a coloured formazan, in cell work by metabolically active cells.

In data set [2] the test system is HL-60. Kind of data set: Cytotoxic activity against human HL60 cells assessed as reduction in cell viability incubated for 48 hrs by trypan blue staining based hemocytometry. The conditions noted are these: HL-60, 48 h. The format is functional. The gist of the method: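 HL-60 cultured in RPMI1640 + 10% heat-inactivated FBS at 37 °C; plated at 3.0 × 10^4 cells/0.1 mL with various compound concentrations (DMSO stock 20 mM). After 48 h, viable cells counted by trypan blue exclusion on a hemocytometer under light microscope; CC50 from dose−response curve, mean of at least three independent experiments.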

Data set [3] is described as follows: Cytotoxic activity against human HPLF cells assessed as reduction in cell viability incubated for 48 hrs by MTT assay. The class given is cell-based. Put shortly: (§2)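 Normal oral cells (gingival fibroblasts, pulp cells, periodontal ligament fibroblasts) from a premolar of a child, used at 8−15 population doublings; DMEM + 10% heat-inactivated FBS, 37 °C, 5% CO2. Seeded 5 × 10^3 cells/well, medium replaced after 48 h with compound (DMSO stock 20 mM; 2-fold dilutions from 100 μM, triplicate wells); 48 h more, MTT viability; CC50 from dose−response curve; mean of ≥3 independent experiments.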

Data set [4] relates to HSC-2. Kind of data set: Cytotoxic activity against human HSC2 cells assessed as reduction in cell viability incubated for 48 hrs by MTT assay. The class given is functional. Conditions: HSC-2, 48 h. Put shortly: as §1
The nature of data set [5]: Cytotoxic activity against human HGF cells assessed as reduction in cell viability incubated for 48 hrs by MTT assay. The class given is cell-based. The gist of the method:
as §2

The subject of data set [6] is HSC-4. Kind of data set: Cytotoxic activity against human HSC4 cells assessed as reduction in cell viability incubated for 48 hrs by MTT assay. The format is functional. The conditions noted are these: HSC-4, 48 h. The gist of the method:
as §1

Data set [7] is described as follows: Cytotoxic activity against human HPC cells assessed as reduction in cell viability incubated for 48 hrs by MTT assay. The class given is cell-based. Put shortly: as §2

Structures are written as SMILES. Some results are limits rather than exact numbers.

A word on the CC50: it is the concentration that lowers cell viability or growth by half. `O=C(O[C@@H]1O[C@@H]2COC(=O)c3cc(O)c(O)c(O)c3-c3c(cc(O)c(O)c3O)C(=O)O[C@H]2[C@H](OC(=O)c2cc(O)c(O)c(O)c2)[C@H]1OC(=O)c1cc(O)c(O)c(O)c1Oc1cc(C(=O)O[C@@H]2O[C@@H]3COC(=O)c4cc(O)c(O)c(O)c4-c4c(cc(O)c(O)c4O)C(=O)O[C@H]3[C@H](OC(=O)c3cc(O)c(O)c(O)c3)[C@H]2OC(=O)c2cc(O)c(O)c(O)c2Oc2cc3c(c(O)c2O)Oc2cc(cc(O)c2O)C(=O)O[C@@H]2O[C@@H]4COC(=O)c5cc(O)c(O)c(O)c5-c5c(cc(O)c(O)c5O)C(=O)O[C@H]4[C@H](OC(=O)c4cc(O)c(O)c(O)c4)[C@H]2OC3=O)cc(O)c1O)c1cc(O)c(O)c(O)c1`: the CC50 is 25.5 µM in data set [1], 16.4 µM in data set [2], 18.8 µM in data set [4] and 34.3 µM in data set [6]. Besides, the results for the CC50 at 48 h in data set [3], in data set [5] and in data set [7] were 98.6 µM, 87.7 µM and 85 µM, respectively.
`O=C(O[C@H]1[C@@H]2OC(=O)c3cc(O)c(O)c(O)c3-c3c(cc(O)c(O)c3O)C(=O)OC[C@H]2OC(O)[C@@H]1O)c1cc(O)c(O)c(O)c1` (some centres undefined): the CC50 in data set [1] stood at 23.3 µM; in data set [2] it was 30.5 µM; in data set [4], 5.82 µM; in data set [6], 34.4 µM. In addition, the CC50 at 48 h in data set [3], in data set [5] and in data set [7] was above 100 µM each time.
Take `O=C(O[C@@H]1O[C@@H]2COC(=O)c3cc(O)c(O)c(O)c3-c3c(cc(O)c(O)c3O)C(=O)O[C@H]2[C@H](OC(=O)c2cc(O)c(O)c(O)c2)[C@H]1OC(=O)c1cc(O)c(O)c(O)c1)c1cc(O)c(O)c(Oc2c(C(=O)O[C@H]3[C@H](OC(=O)c4cc(O)c(O)c(Oc5c(C(=O)O[C@H]6C(O)O[C@@H]7COC(=O)c8cc(O)c(O)c(O)c8-c8c(cc(O)c(O)c8O)C(=O)O[C@H]7[C@@H]6OC(=O)c6cc(O)c(O)c(O)c6)cc(O)c(O)c5O)c4)O[C@@H]4COC(=O)c5cc(O)c(O)c(O)c5-c5c(cc(O)c(O)c5O)C(=O)O[C@H]4[C@@H]3OC(=O)c3cc(O)c(O)c(O)c3)cc(O)c(O)c2O)c1` (some centres undefined): the CC50 stood at 21.2 µM in data set [1], 6.48 µM in data set [2], 23.2 µM in data set [4] and 33.9 µM in data set [6]. In addition, the half-maximal cytotoxic concentration (CC50) at 48 h in data set [3] was 88.3 µM; in data set [5], 88 µM; in data set [7] it was 86 µM.
Turning to `O=C(O[C@@H]1O[C@@H]2COC(=O)c3cc(O)c(O)c(O)c3-c3c(cc(O)c(O)c3O)C(=O)O[C@H]2[C@H](OC(=O)c2cc(O)c(O)c(O)c2)[C@H]1OC(=O)c1cc(O)c(O)c(O)c1)c1cc(O)c(O)c(Oc2c(C(=O)O[C@@H]3[C@@H](OC(=O)c4cc(O)c(O)c(O)c4)[C@@H]4OC(=O)c5cc(O)c(O)c(O)c5-c5c(cc(O)c(O)c5O)C(=O)OC[C@H]4O[C@H]3O)cc(O)c(O)c2O)c1`, the CC50 in data set [1] was determined as 32.6 µM; in data set [2], 19.5 µM; in data set [4], 17.7 µM; in data set [6], 37.9 µM. The CC50 at 48 h is above 100 µM in data set [3], 92 µM in data set [5] and 86.6 µM in data set [7].
In the case of `O=C(O[C@@H]1O[C@@H]2COC(=O)c3cc(O)c(O)c(O)c3-c3c(cc(O)c(O)c3O)C(=O)O[C@H]2[C@H](OC(=O)c2cc(O)c(O)c(O)c2)[C@H]1OC(=O)c1cc(O)c(O)c(O)c1)c1cc(O)c(Oc2c(C(=O)O[C@H]3[C@H](OC(=O)c4cc(O)c(O)c(O)c4)O[C@@H]4COC(=O)c5cc(O)c(O)c(O)c5-c5c(cc(O)c(O)c5O)C(=O)O[C@H]4[C@@H]3OC(=O)c3cc(O)c(O)c(O)c3)cc(O)c(O)c2O)c(O)c1`, the CC50 is 29.4 µM in data set [1], 29.7 µM in data set [2], 16.3 µM in data set [4] and 27.7 µM in data set [6]. Further, the values for the half-maximal cytotoxic concentration (CC50) at 48 h in data set [3], in data set [5] and in data set [7] were above 100 µM, 95.3 µM and 89 µM, respectively.
As for `O=C(O[C@@H]1O[C@@H]2COC(=O)c3cc(O)c(O)c(O)c3-c3c(cc(O)c(O)c3O)C(=O)O[C@H]2[C@H](OC(=O)c2cc(O)c(O)c(O)c2)[C@H]1O)c1cc(O)c(O)c(O)c1`, the cytotoxic concentration (CC50) was determined as 28 µM in data set [1], 39.9 µM in data set [2], 14.1 µM in data set [4] and 38 µM in data set [6]. For the same molecule, the cytotoxic concentration (CC50) at 48 h in data set [3], in data set [5] and in data set [7] was above 100 µM each time.
Consider `O=C(O[C@H]1[C@@H]2OC(=O)c3cc(O)c(O)c(O)c3-c3c(cc(O)c(O)c3O)C(=O)OC[C@H]2OC(O)[C@@H]1OC(=O)c1cc(O)c(O)c(O)c1)c1cc(O)c(O)c(O)c1` (some centres undefined), for which the 50% cytotoxic concentration (CC50) in data set [1] is 19.5 µM; in data set [2], 46.7 µM; in data set [4], 14.6 µM; in data set [6], 45.7 µM. Also, the results for the half-maximal cytotoxic concentration (CC50) at 48 h in data set [3], in data set [5] and in data set [7] were above 100 µM, above 100 µM and 64 µM, respectively.
